This passage reports inhibition, Activity and viability results from ChEMBL document CHEMBL4842330, “New nimesulide derivatives with amide/sulfonamide moieties: Selective COX-2 inhibition and antitumor effects” (Eur J Med Chem, 2021).

Calls of active or inactive are those of the source. The calls are words filed in the database; no cut-off is given here.

Series [1] has as its target COX-1 (Prostaglandin G/H synthase 1) (Homo sapiens, UniProt P23219). The series can be described thus: Inhibition of human recombinant COX-1 at 10 uM using arachidonic acid as substrate preincubated for 10 mins followed by substrate addition relative to control. Particulars: recombinant COX-1, probe arachidonic acid.
In series [2] the test system is THP-1. As to the kind of experiment: Antiinflammatory activity in LPS-stimulated human THP-1 cells assessed as suppression of PGE2 release at 50 uM incubated for 24 hrs by ELISA relative to control. It is filed as functional. The essentials: (§1)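 THP-1 monocytes were differentiated with PMA (10 ng/mL, 24 h) and rested 24 h PMA-free. They were then given compound alongside 1 µg/mL LPS for 24 h. PGE₂ in supernatants was measured by ELISA and normalised to the BCA total protein of viable cells. Final DMSO ≤1.0%; at least three independent biological replicates.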

The subject of series [3] is THP-1. The series can be described thus: Antiinflammatory activity in LPS-stimulated human THP-1 cells assessed as suppression of PGE2 release at 100 uM incubated for 24 hrs by ELISA relative to control. It is filed as functional. In short, it runs like this:
as §1
In general terms: In an ELISA, binding on a coated surface is turned into a signal by an enzyme label.

Series [4] deals with THP-1. As to the kind of experiment: Antiinflammatory activity in LPS-stimulated human THP-1 cells assessed as suppression of COX-2 mRNA expression at 50 uM incubated for 24 hrs by ELISA relative to control. As to conditions: in the assay text read “by qPCR” for “by ELISA”. It is filed as functional. In short, it runs like this:
(§2)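 THP-1 monocytes plated at 1 × 10⁶ cells/mL, differentiated with 10 ng/mL PMA for 24 h, then rested 24 h in PMA-free medium. Cells were treated with compound and LPS stimulation. COX mRNA was quantified by qPCR with TaqMan probes against β-actin as housekeeping gene. Compound stocks in DMSO, final DMSO ≤1.0%.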

In series [5] the test system is THP-1. The series can be described thus: Antiinflammatory activity in LPS-stimulated human THP-1 cells assessed as suppression of COX-2 mRNA expression at 100 uM incubated for 24 hrs by ELISA relative to control. It is filed as functional. As to conditions: in the assay text read “by qPCR” for “by ELISA”. The essentials:
as §2

Series [6] concerns RAW264.7. As to the kind of experiment: Inhibition of LPS-induced NO release in mouse RAW264.7 cells at 20 uM when treated with compound and LPS simultaneously measured after 24 hrs by Griess reagent based assay relative to control. It counts as functional. In short, it runs like this:
(§3)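 RAW264.7 cells were plated at 4 × 10⁵ cells/mL in phenol-free medium and left 24 h. They then received compound together with LPS (1 µg/mL) for 24 h. Nitrite in supernatants was measured by the Griess reaction and normalised to BCA total protein of viable cells. 1400W at 20 µM served as positive control.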
(In general: Nitrite, measured by Griess reagent, commonly stands in for NO production.)

Series [7] can be described thus: Inhibition of LPS-induced iNOS mRNA expression in mouse RAW264.7 cells assessed as downregulation of iNOS mRNA expression at 20 uM by RT-qPCR analysis relative to control. It counts as functional. The essentials: (§4)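 RAW264.7 cells were kept in high-glucose DMEM with 10% FBS. They were treated with compound alongside LPS stimulation. iNOS, TNF-α and IL-1β mRNA were quantified by qPCR using TaqMan probes, with β-actin as housekeeping gene, and expressed relative to LPS control. Final DMSO ≤1.0%.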

Series [8] relates to RAW264.7. As to the kind of experiment: Inhibition of LPS-induced iNOS mRNA expression in mouse RAW264.7 cells assessed as downregulation of iNOS mRNA expression at 50 uM by RT-qPCR analysis relative to control. It counts as functional, cell-based. The essentials: as §4
A general note: In qPCR the cycle at which signal appears reflects the starting amount.

A short description of series [9]: Inhibition of LPS-induced IL-1 beta mRNA expression in mouse RAW264.7 cells at 20 uM by RT-qPCR analysis relative to control. It is filed as functional. In short, it runs like this: as §4
The nature of series [10]: Inhibition of LPS-induced IL-1 beta mRNA expression in mouse RAW264.7 cells at 50 uM by RT-qPCR analysis relative to control. It counts as functional. In short, it runs like this:
as §4

Series [11] is described as follows: Inhibition of LPS-induced TNF alpha mRNA expression in mouse RAW264.7 cells at 20 uM by RT-qPCR analysis relative to control. It is filed as functional. The essentials: as §4
The nature of series [12]: Inhibition of LPS-induced TNF alpha mRNA expression in mouse RAW264.7 cells at 50 uM by RT-qPCR analysis relative to control. It is filed as functional. In short, it runs like this:
as §4

A further series has as its system MCF7. As to the kind of experiment: Cytotoxicity against human MCF7 cells assessed as cell viability at 100 uM after 48 hrs by MTT assay relative to control. It is filed as functional. As to conditions: read-out: Activity. In short, it runs like this:
(§5)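 Cells in exponential growth were seeded at 5 × 10⁴ cells/mL, held 24 h at 37 °C, then exposed to compound for 48 h. MTT was added to 1 mg/mL final for 2 h. Formazan was dissolved in DMSO and read at 570 nm, with 620 nm background subtraction. Final DMSO ≤1.0%; viability reported as percentage of control.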

In a further series the test system is PC-3. As to the kind of experiment: Cytotoxicity against human PC-3 cells assessed as cell viability at 100 uM after 48 hrs by MTT assay relative to control. It is filed as functional. As to conditions: read-out: Activity. In short, it runs like this:
as §5

For the next series, the system named is HT-29. As to the kind of experiment: Cytotoxicity against human HT-29 cells assessed as cell viability at 100 uM after 48 hrs by MTT assay relative to control. It is filed as functional. Particulars: read-out: Activity. The essentials:
as §5

In series [13] the test system is RAW264.7. The series can be described thus: Inhibition of LPS-induced NO release in mouse RAW264.7 cells at 50 uM when treated with compound and LPS simultaneously measured after 24 hrs by Griess reagent based assay relative to control. It counts as functional. The essentials: as §3
Series [14] deals with T1, Prostaglandin G/H synthase 2 (Homo sapiens) (UniProt P35354).
T1 sequence (whole entry): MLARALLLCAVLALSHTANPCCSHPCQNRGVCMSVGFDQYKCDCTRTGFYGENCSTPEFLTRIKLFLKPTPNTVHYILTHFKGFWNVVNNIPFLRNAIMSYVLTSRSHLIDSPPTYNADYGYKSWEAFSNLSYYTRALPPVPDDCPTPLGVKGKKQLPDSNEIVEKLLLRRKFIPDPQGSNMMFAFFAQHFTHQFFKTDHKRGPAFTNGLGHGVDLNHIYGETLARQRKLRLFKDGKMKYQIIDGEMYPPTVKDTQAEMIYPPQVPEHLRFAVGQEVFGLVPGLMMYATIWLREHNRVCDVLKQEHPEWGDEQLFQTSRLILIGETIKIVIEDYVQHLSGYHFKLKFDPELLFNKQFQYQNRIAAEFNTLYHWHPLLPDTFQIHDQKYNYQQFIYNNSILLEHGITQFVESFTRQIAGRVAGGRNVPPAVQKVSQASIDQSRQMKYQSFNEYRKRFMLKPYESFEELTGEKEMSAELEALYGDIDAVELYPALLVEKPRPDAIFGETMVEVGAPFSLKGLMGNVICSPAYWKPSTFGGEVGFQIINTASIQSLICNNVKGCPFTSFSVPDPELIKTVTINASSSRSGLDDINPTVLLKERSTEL
The series can be described thus: Inhibition of human recombinant COX-2 at 1 uM using arachidonic acid as substrate preincubated for 10 mins followed by substrate addition relative to control.

Chain of COX-1 (Prostaglandin G/H synthase 1) (P23219 whole entry): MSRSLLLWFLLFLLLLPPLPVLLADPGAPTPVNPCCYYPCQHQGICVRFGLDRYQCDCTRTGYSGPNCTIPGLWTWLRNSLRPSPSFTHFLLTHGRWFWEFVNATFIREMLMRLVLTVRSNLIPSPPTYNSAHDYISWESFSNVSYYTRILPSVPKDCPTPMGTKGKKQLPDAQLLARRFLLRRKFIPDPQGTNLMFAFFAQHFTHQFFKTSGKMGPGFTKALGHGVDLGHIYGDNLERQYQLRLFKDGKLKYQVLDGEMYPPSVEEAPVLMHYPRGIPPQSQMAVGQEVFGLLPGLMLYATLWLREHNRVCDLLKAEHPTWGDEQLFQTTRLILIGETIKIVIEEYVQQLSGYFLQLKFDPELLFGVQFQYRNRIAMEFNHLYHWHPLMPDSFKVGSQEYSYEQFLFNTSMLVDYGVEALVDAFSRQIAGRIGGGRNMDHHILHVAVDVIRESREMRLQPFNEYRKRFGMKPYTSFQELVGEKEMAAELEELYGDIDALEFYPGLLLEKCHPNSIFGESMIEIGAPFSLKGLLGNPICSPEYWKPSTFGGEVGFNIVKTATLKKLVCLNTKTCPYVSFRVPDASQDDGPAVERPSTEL

Usually inhibition stands for the drop in the measured response relative to a control, in per cent. As to `CC(C)Oc1cc(NC(=O)c2ccc(F)cc2)ccc1NS(C)(=O)=O`, in series [1], the inhibition at 10 µM was 27.2%. Further, the Activity with THP-1 [2] turned out to be 67%; with THP-1 [3] it was 68%; with THP-1 [4] it was 53%; with THP-1 [5] it was 61%. Also, the inhibition at 20 µM was determined as 43% with RAW264.7 [6], 40% in series [7], 45% in series [9] and 44% in series [11]. The inhibition entry with RAW264.7 [8] is “Active”. Further, the inhibition at 50 µM was 51% in series [10], 57% in [12] and 46.4% in the series with RAW264.7 [13]. The viability at 100 µM in the series with MCF7 worked out at 110%; in the series on PC-3, 79.4%; in the series on HT-29, 49.6%. For the same compound, the inhibition in series [14] was found to be 72.8%.
